# This is a sample that favours compounds with a hit; in the whole collection about 5.4% have one here.
# PostGolgi ctrl: growth of the yeast control strain, post-Golgi counter-screen; efflux-deficient yeast background strain, growth absorbance A615, 16 h; inhibition, % at 10 µM; 5% of 98,000 active; AID 738
# tolC growth inh: growth inhibitors of E. coli BW25113 tolC mutant. growth inhibition, % at 10 µM (by protocol). OD615. 2.2% of 65,000 active;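 active = growth inhibition at or above a cutoff equal to the mean over every tested compound plus 3 SD, cut at about 60% in these data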;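 note: growth measured after 20 h incubation at 37 °C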
#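 Assay system: tolC-deleted E. coli BW25113. Medium: kanamycin-containing LB broth (50 µg/mL). Dosing: 10 µM final, single dose. Timing: bacterial growth with compound for 20 h at 37 °C. Detection: A615 absorbance measurement. Read-out basis: growth inhibition in percent.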
# HePTP inhibitor: human HePTP phosphatase inhibition | P35236 | recombinant HePTP phosphatase activity, OD absorbance | inhibition, % at 20 µM | 0.64% of 110,000 active | AID 521; in the data active = inhibition above about 50%;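 note: plate controls were vehicle for no effect and reference inhibitor for full effect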
# PostGolgi yeast: growth inhibition of a yeast mutant, post-Golgi transport screen; post-Golgi transport phenotypic cell assay; inhibition, % at 10 µM; 0.9% of 98,000 active;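 note: yeast cells grown in 1536-well plates; yeast grown about 18 h at 30C before absorbance read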
# Ecoli WT expand: E. coli BW25113 growth inhibition, expanded screen | OD600 absorbance | growth inhibition, % at 100 µM | 0.15% of 98,000 active | AID 710;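 active = growth inhibition above about 50% at one test dose, limit read from the data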;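 note: growth measured after 20 h incubation at 37 °C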
# PLAP act: activators of human placental alkaline phosphatase; P05187; purified PLAP enzyme, luminescent substrate read-out; stronger effect = higher value; activation fold at 20 µM; 1.2% of 96,000 active; AID 696; in the data active = activation fold above about 2
# Target sequence (P05187 whole entry, looked up): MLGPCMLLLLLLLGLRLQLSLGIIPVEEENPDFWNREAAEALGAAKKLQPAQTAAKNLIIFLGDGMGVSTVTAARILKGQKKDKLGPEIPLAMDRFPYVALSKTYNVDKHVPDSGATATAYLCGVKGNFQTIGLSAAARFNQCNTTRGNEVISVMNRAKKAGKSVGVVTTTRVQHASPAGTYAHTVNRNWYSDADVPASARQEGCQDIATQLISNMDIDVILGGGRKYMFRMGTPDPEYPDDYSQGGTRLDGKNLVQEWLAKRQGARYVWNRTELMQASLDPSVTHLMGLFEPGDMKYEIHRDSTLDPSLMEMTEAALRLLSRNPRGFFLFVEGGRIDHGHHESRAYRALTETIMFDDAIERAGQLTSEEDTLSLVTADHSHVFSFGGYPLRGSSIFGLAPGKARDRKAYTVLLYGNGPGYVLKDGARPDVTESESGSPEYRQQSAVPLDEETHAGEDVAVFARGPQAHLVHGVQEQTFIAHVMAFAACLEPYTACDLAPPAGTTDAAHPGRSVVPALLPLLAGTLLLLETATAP
# Starred values were filed as active, the others as inactive; . = no result shown. Cut-off read from the data, not from the text of the source, unless noted: active = inhibition above about 30%; inactive = the rest.
SMILES,PostGolgi ctrl,tolC growth inh,HePTP inhibitor,PostGolgi yeast,Ecoli WT expand,PLAP act
Cc1c(OCc2ccccc2)c(=O)ccn1Cc1ccc(Cl)cc1,43.3*,.,.,-1.6,-2.0,1
COCc1cc(=O)[nH]c(Nc2nc(C)c3cc(OC)ccc3n2)n1,4.7,.,.,8.0,-11.0,2.1*
COc1ccc(N(CC(=O)Nc2cc(OC)ccc2OC)S(=O)(=O)c2c(C)nn(C)c2C)cc1,9.3,10.5,-1.1,-5.5,-2.0,1.6
COc1ccc(/C(O)=C2/C(=O)C(=O)N(CC3CCCO3)C2c2cccc(OC)c2)cc1 (stereo not drawn),2.3,100.0*,0.5,1.6,0.0,.
O=C(Nc1ccccc1F)c1cc(-c2ccco2)nc2ccccc12,.,.,24.0,.,.,.
CCCS(=O)(=O)N1CCCC(C(=O)NCCCN(C)Cc2ccccc2)C1 (stereo not drawn),38.9*,-33.0,5.2,5.0,1.0,1.2
CCOC(=O)CC(=O)CSc1nc(N)c(C#N)c(-c2ccc(F)cc2)c1C#N,18.8,6.8,4.7,-6.1,-7.0,1.2
CCc1cccc(NC(=O)Cn2cccc2)c1,9.8,-2.7,0.9,-3.2,-11.0,1
CCC(C(=O)N1CCc2ccccc2C1)n1nc(C)n2c(cc3occc32)c1=O (stereo not drawn),30.0*,-0.2,3.4,-3.7,-4.0,1.5
COc1ccc(C2C(C#N)=C(N)Oc3n[nH]c(-c4ccccn4)c32)c(OC)c1OC (stereo not drawn),-0.8,-17.9,-13.7,-0.2,-3.0,1.6
CN(C)c1nc(SCc2ccccc2)nc(N2CCOCC2)n1,7.2,.,.,-21.5,10.0,1.2
O=C(Nc1nnc(-c2cccs2)o1)c1cccc(F)c1,.,100.0*,-3.8,.,.,.
Cc1cccc(C)c1NC(=O)C(c1cccs1)N(Cc1ccco1)C(=O)Cn1nnc2ccccc21 (stereo not drawn),17.6,64.3*,-1.9,-3.6,-12.0,0.8
CCOC(=O)c1ccccc1NC(=O)c1cc2sccc2n1C,2.4,-19.8,-15.0,-1.5,-5.0,1
CC1CCc2c(sc(NC(=O)c3ccccc3)c2C(N)=O)C1 (stereo not drawn),.,.,4.9,.,.,.
CCCC(C)C(=O)Nc1nc(C)c(-c2csc(Nc3ccc(Cl)cc3)n2)s1 (stereo not drawn),33.9*,.,.,0.2,-2.0,1.2
O=C(CNC(=O)c1ccc([N+](=O)[O-])cc1)c1ccccc1,-2.1,.,.,0.5,-2.0,0.9
COc1ccc(OC)c(-n2c(SCC(=O)N3CCc4ccccc43)nc3c(c2=O)SCC3)c1,41.4*,2.1,-2.0,8.6,-15.0,.
Clc1cccc(Cl)c1CNC1CCCC1,7.2,.,.,0.2,1.0,1.1
Brc1ccc(-c2nc(-c3cccnc3)no2)o1,-4.4,-7.9,11.6,-2.7,-2.0,1
c1ccc(Nc2cc(-c3ccccc3)nc3ncnn23)cc1,15.3,3.7,4.2,92.6*,-4.0,1.1
CCCC1COC(Cn2cncn2)(c2ccc(C)cc2)O1 (stereo not drawn),92.8*,-1.0,-9.7,100.6*,1.0,1
COC(=O)c1ccc(Oc2c(C(F)(F)F)oc3c(CN4CCN(C)CC4)c(O)ccc3c2=O)cc1,34.6*,.,.,-3.5,5.0,1.5
c1ccc2sc(N3CCN(Cc4nnnn4CC4CCCO4)CC3)nc2c1 (stereo not drawn),7.3,9.9,-9.3,-2.3,3.0,1.6
Cc1ccc(-c2noc(-c3ccc([N+](=O)[O-])cc3)n2)cc1,.,.,1.3,.,.,.
SMILES,PostGolgi ctrl,tolC growth inh,HePTP inhibitor,PostGolgi yeast,Ecoli WT expand,PLAP act
CC(C)(C)SCCNC(=O)COc1ccccc1,-3.7,-9.9,9.8,0.6,5.0,1.4
Cc1snc2sc(C(=O)c3ccc(Br)cc3)c(N)c12,-2.6,.,.,5.0,-6.0,0.9
CCc1ccc(NC(=O)C2CC(=O)N(c3ccc(CC)cc3)C2)cc1 (stereo not drawn),.,.,0.3,.,.,.
O=C(c1cc2nc(-c3ccc([N+](=O)[O-])cc3)cc(C(F)(F)F)n2n1)N1CCCC1,.,.,3.3,.,.,.
CCOC(=O)c1c(-c2ccc(C)o2)csc1NC(=O)CSc1ncn[nH]1,33.9*,.,.,1.4,3.0,2.2*
CC1(C)OC(=O)C(=Cc2ccc(I)o2)C(=O)O1,.,.,102.3*,.,.,.
Cc1cc(NC(=O)COc2cccc(Oc3ccccc3)c2)no1,31.0*,-7.0,8.9,4.8,-3.0,0.9
Cc1nc2ccccc2n2c(-c3ccccc3)c3c(=O)n(C)c(=O)n(C)c3c12,46.7*,.,.,16.6,-7.0,1.7
COC(=O)c1onc(C(=O)c2ccccc2)c1C(=O)OC,1.2,2.9,7.6,5.0,-8.0,0.9
C/C(=N/NC(=O)c1cc2ccccc2cc1O)C1C(=O)c2ccccc2C1=O,2.9,.,.,-11.0,-1.0,1.9
O=C(Nc1ncc(Cc2cc(Cl)ccc2Cl)s1)c1ccc([N+](=O)[O-])cc1,31.4*,.,.,6.7,-4.0,0.9
Cc1nc(-c2ccccc2)sc1C(=O)CSc1ccccc1,30.2*,.,.,-9.3,-6.0,1.1
Cc1ccc(CNC(=O)C2CCCN(c3nc4ccccc4o3)C2)cc1 (stereo not drawn),.,-17.6,-5.7,.,.,.
CC(c1nnc(SCC(=O)N2CC(=O)Nc3ccccc32)n1Cc1ccccc1)N(C)C (stereo not drawn),12.5,.,.,-1.7,7.0,2*
CCOc1cc(C=O)c(Br)cc1O,.,.,-12.1,.,.,.
O=C(/C=C/c1ccccc1)NNC(=O)c1cccnc1,-7.0,.,-12.6,1.0,3.0,2*
CC(=O)OC1(C(F)(F)F)Oc2ccccc2NC1=O (stereo not drawn),43.8*,-14.1,8.7,12.5,0.0,1
C=CCn1c(SCC(=O)N2CCN(C(=O)c3ccco3)CC2)nc2sc(CC)cc2c1=O,-4.2,5.0,-4.7,2.9,-5.0,1.8
COc1cc(NC(=O)/C=C/c2ccc(C(C)C)cc2)c(OC)cc1Cl,.,.,-16.9,.,.,.
CCCC(=O)N1CCN(c2ccc(NC(=O)c3cc4ccccc4o3)cc2Cl)CC1,50.1*,49.8,4.3,86.4*,-6.0,1
O=C(Cc1cccs1)Nc1ccc(Br)cc1C(=O)O,.,.,3.9,.,.,.
CC(C)CC(/C(O)=C(\C#N)c1nc2ccccc2[nH]1)N1C(=O)c2ccccc2C1=O (stereo not drawn),-2.8,24.3,2.1,-1.4,4.0,2.1*
Cc1cc(C)c(S(=O)(=O)N(CC(=O)N2CCCC2)C2CCCCC2)c(C)c1,24.9,22.9,5.6,-3.3,4.0,1.6
CC(C)Oc1ccc(NC(N)=O)cc1,.,-12.8,6.9,.,.,0.9
CC1CCCN(c2nc3ccccc3nc2C(C#N)S(=O)(=O)c2cccs2)C1 (stereo not drawn),16.1,.,.,-3.2,-2.0,1.4
SMILES,PostGolgi ctrl,tolC growth inh,HePTP inhibitor,PostGolgi yeast,Ecoli WT expand,PLAP act
COC(=O)CN1C(=O)C(=Cc2ccncc2)SC1=S,.,.,1.4,.,.,.
O=C1CN(c2ccccc2F)C(=O)CN1c1ccccc1F,37.0*,8.1,5.1,13.4,6.0,0.9
Cc1ccc(NC(=O)c2cc([N+](=O)[O-])ccc2NCc2cccnc2)cc1Cl,30.9*,.,.,22.5,-8.0,0.9
CCN(CC)c1ccc(-c2nn3c(-c4ccccc4OC)nnc3s2)cc1,42.5*,40.0,2.8,10.8,-11.0,1.4
O=C1C(Cl)=C(N2CCCCC2)C(=O)C(Cl)=C1/C=C/N1CCCCC1,.,.,102.1*,.,.,.
Cc1nn(Cc2ccccc2Cl)c(C)c1NC(=O)c1noc2c1CCCCC2,9.2,65.3*,-2.3,-7.8,-6.0,1.3
CCc1nnc(NC(=O)c2ccc(S(=O)(=O)N(CCOC)CCOC)cc2)o1,5.9,-4.6,14.2,-13.9,-3.0,1.2
